A short description of this data set: Toxicity liver stage against HepG2, at 10uM. Format: cell-based. As to conditions: human, HepG2-A16-CD81EGFP cells; read-out: INHIBITION
Details: test concentration 10 uM, cell line HepG2-A16-CD81EGFP. In short, it runs like this:
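Uninfected HepG2-A16-CD81EGFP cells, 3 × 10^3 per well, 1536-well, plated on prespotted compound at 10 μM final, parasite-free screening media added to match infected plates; puromycin 10 μM positive, DMSO 0.5% negative; run in parallel with 48 h PbLuc assay at 37 °C, 5% CO2; viability by CellTiter-Glo luminescence, normalized to controls.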
Take `O=C(NCCc1nnc2n1CCC2)N(Cc1ccco1)C1CCCC1`: the cytotoxicity at 10 µM was 5.04%.

With `CC(C)c1nccn1C1CCCN(C(=O)c2ccc3[nH]cnc3c2)C1` (stereo unspecified), the cytotoxicity at 10 µM is -8.24%.

As for `O=C(C1CCOC1)N1CCN(Cc2ccncc2)c2ncccc2C1` (stereo unspecified), the cytotoxicity at 10 µM came to 0.617%.

On to `O=C(c1ccc[nH]1)N1CCCn2c(nnc2Cn2cccn2)C1`, for which the cytotoxicity at 10 µM was 8.06%.

As for `CSc1ccccc1CN1C[C@H]2C(=O)N(CC3CC3)C[C@@]2(C(=O)O)C1`, the cytotoxicity at 10 µM is 0.666%.

For `Cc1ccc(CN(C)c2nccc(-c3cn(C)nc3C)n2)o1`, the cytotoxicity at 10 µM came to 4.17%.

For `Cc1nc(C)n(C2CCCN(C(=O)c3cnc[nH]3)C2)n1` (stereo unspecified), the cytotoxicity at 10 µM was -5.04%.

Consider `Cc1nc(NS(=O)(=O)c2cccc(F)c2C)no1`, for which the cytotoxicity at 10 µM amounted to 5.3%.

Regarding `COCCN1C(=O)CC(c2cccnc2)C12CCN(C)CC2` (stereo unspecified), the cytotoxicity at 10 µM is -97.6%.

Consider `CCn1cc(CN2CCC(N3CCC(O)CC3)CC2)cc1C#N`, for which the cytotoxicity at 10 µM amounted to 0.371%.

With `CC(=O)Nc1nc(C2CCN(C(C)=O)CC2)cs1`, the cytotoxicity at 10 µM was found to be 4.3%.

Consider `CC(C)Cc1noc(CN2CCN(C(=O)c3cccc(F)c3)CC2)n1`, for which the cytotoxicity at 10 µM was -5.7%.

Regarding `CC(C)c1ncc2c(n1)CN(c1ncnc3[nH]ccc13)CC2`, the cytotoxicity at 10 µM was -3.28%.

Regarding `O[C@@H]1CN(Cc2ccc(F)c(F)c2)CC[C@H]1NCc1ccccn1`, the cytotoxicity at 10 µM is 3.85%.

Take `O=C(NCc1nnc2n1CCC2)c1ccc(Br)s1`: the cytotoxicity at 10 µM came to 2.74%.

As to `O=C(COC1CCCC1)NCc1ccc(O)c(F)c1`, the cytotoxicity at 10 µM was -2.43%.

`CC(=O)N(CCc1ccccc1)CC(=O)NC(C)(C)C#N`: the cytotoxicity at 10 µM is 8.06%.

As for `O=C(O)c1cccnc1CN1CCCCC1CCc1ccccn1` (stereo unspecified), the cytotoxicity at 10 µM was 7.4%.

Take `CNS(=O)(=O)c1ccc(CNC(=O)N(C)CC(O)COC)cc1` (stereo unspecified): the cytotoxicity at 10 µM is -1.22%.

On to `CCOCCCNC(=O)CN(c1ccc(F)c(F)c1)S(C)(=O)=O`, for which the cytotoxicity at 10 µM is 9.96%.

Consider `COCC(=O)NCC[C@H]1CC(C)(C)Oc2ccc(OC)cc21`, for which the cytotoxicity at 10 µM is -5.36%.

With `CCn1cc(NC(=O)C2CCN(Cc3nc(C(C)C)no3)CC2)cn1`, the cytotoxicity at 10 µM amounted to 0.449%.

With `CC(C)c1nnc(NC(=O)NC2CCOc3ccccc32)s1` (stereo unspecified), the cytotoxicity at 10 µM is 18.1%.

Regarding `COc1ccccc1C(NC(=O)C1CCCC1)c1noc(C)n1` (stereo unspecified), the cytotoxicity at 10 µM was -2.17%.

For the molecule `O=C(c1ccccc1F)N1CC(c2nc(-c3ccc[nH]c3=O)no2)C1`, the cytotoxicity at 10 µM came to 2.21%.

In the case of `CN1CCCC(N(C)C(=O)c2ccc(NC(=O)c3ccc[nH]3)cc2)C1` (stereo unspecified), the cytotoxicity at 10 µM is -11.4%.

`CC(C)CNC(=O)CSC1CCc2ccccc2NC1=O` (stereo unspecified): the cytotoxicity at 10 µM was -2.38%.

Take `Cc1nc(COC(=O)c2cccnc2C)no1`: the cytotoxicity at 10 µM is -0.2%.

As to `CC(N(C)Cc1nc2c(cnn2C)c(=O)[nH]1)C(C)(C)C` (stereo unspecified), the cytotoxicity at 10 µM is -3.09%.

Consider `Cc1cc(N2CCC3(CC2)C(C(=O)O)CC(=O)N3C)nc2ccccc12` (stereo unspecified), for which the cytotoxicity at 10 µM was -1.6%.

In the case of `Cc1nccn1CCC1CCN(C(C)C)CC1`, the cytotoxicity at 10 µM was -20.7%.

For the molecule `CCN(C)CC(C)Cn1cnc(-c2ccccc2)c1-c1cncn1CC` (stereo unspecified), the cytotoxicity at 10 µM was found to be 1.33%.

Consider `CCOc1cc(CN(C)CC(=O)O)ccc1OC(F)F`, for which the cytotoxicity at 10 µM was 7.99%.

Turning to `COCc1ccccc1C(=O)NCC(c1c(F)cccc1F)N(C)C` (stereo unspecified), the cytotoxicity at 10 µM was -9.75%.

Take `COc1ccccc1C1CC(=O)Nc2nc(N3CCCCC3)sc21` (stereo unspecified): the cytotoxicity at 10 µM was found to be 11.5%.

For `CNC(=O)N1CCc2cc(C(=O)N(C)C)c(NCC3CC3)nc2CC1`, the cytotoxicity at 10 µM was -0.395%.

As to `C=C/C=c1\c(=C/C)oc2c(NCc3ccccc3)ncnc12`, the cytotoxicity at 10 µM amounted to 21.3%.

As for `Cc1ccc(C(=O)N2CCN(Cc3cccs3)CC2)n1C`, the cytotoxicity at 10 µM is -5.37%.

On to `COc1ccccc1OC1CN(C(=O)CN(C)Cc2ccncc2)C1`, for which the cytotoxicity at 10 µM was -3.09%.

On to `N#CCCCN1CCCC1Cc1ccccc1` (stereo unspecified), for which the cytotoxicity at 10 µM was -45.4%.

`CN(C(=O)c1ccc(C#N)cc1)c1nnc(C2CCOC2)s1` (stereo unspecified): the cytotoxicity at 10 µM is 0.36%.

Regarding `CNC(=O)N1CCC(=Cc2ccccc2)CC1`, the cytotoxicity at 10 µM is -1.52%.

For `O=S(=O)(C1CC1)N1CCC2(CC1)COC(COc1cccnc1)C2` (stereo unspecified), the cytotoxicity at 10 µM stood at 9.49%.

In the case of `c1cc(CN2CCO[C@@H]3CNC[C@@H]32)co1`, the cytotoxicity at 10 µM was 6.71%.

Turning to `Cn1cc(C2CC3(CCN(C(=O)c4cccs4)CC3)NC2=O)cn1` (stereo unspecified), the cytotoxicity at 10 µM is 1.27%.

On to `CN(C)c1cc(C(=O)N2CCCN(Cc3nccn3C)CC2)ccn1`, for which the cytotoxicity at 10 µM was -1.56%.

In the case of `O=C(c1cncc(N2CCCC3(CCNCC3)CC2)n1)N1CCCCC1`, the cytotoxicity at 10 µM was -3.38%.

In the case of `Cn1cc(CN2C[C@@H](NC(=O)c3cscn3)[C@H]3OCCC[C@H]32)cn1`, the cytotoxicity at 10 µM is -11.7%.

Regarding `Cc1nnc([C@@H]2CC[C@@H]3[C@@H](CCN3CC3CCOCC3)O2)o1`, the cytotoxicity at 10 µM stood at 7.64%.

With `O=S(=O)(c1cccnc1)N1C[C@H]2CC[C@@H](C1)N(Cc1ccccn1)C2`, the cytotoxicity at 10 µM was -0.807%.

`O=C(c1cccnc1)N1CCc2onc(CN3CCCC3)c2C1`: the cytotoxicity at 10 µM came to 4.86%.

Turning to `Cc1nn(C)c(C)c1C1CCCN1Cc1nc(N)c2ccccc2n1` (stereo unspecified), the cytotoxicity at 10 µM is -16%.

Turning to `CC(Oc1cccc(Cl)c1)C(=O)Nc1cnn(CC(=O)NC2CC2)c1` (stereo unspecified), the cytotoxicity at 10 µM is 1.73%.

Consider `CCc1nc(C)cc(N2CCN(C(=O)[C@@H]3C[C@H]4C=C[C@@H]3C4)CC2)n1`, for which the cytotoxicity at 10 µM worked out at 5.68%.

Regarding `CC(C)(C)CC(=O)N1CCc2sccc2C1`, the cytotoxicity at 10 µM worked out at 3.61%.

Regarding `Cc1ccccc1C(=O)N1C[C@@H]2OCCN(c3ncccn3)[C@@H]2C1`, the cytotoxicity at 10 µM was 29.5%.

Take `CC(C)n1cc(CN2CCCN(C(=O)C(C)n3cccn3)CC2)cn1` (stereo unspecified): the cytotoxicity at 10 µM is -17.9%.

For `Cc1cc(Br)c2c(c1)C1(CC(=O)Nc3c1cnn3C(C)C)C(=O)N2` (stereo unspecified), the cytotoxicity at 10 µM was -10.3%.

With `CCc1nn(C)c(CC)c1CNC(=O)Nc1cccc([S+](C)[O-])c1` (stereo unspecified), the cytotoxicity at 10 µM is -1.01%.

Take `CSCc1noc(C2CCC(=O)N(CCc3ccccc3)C2)n1` (stereo unspecified): the cytotoxicity at 10 µM was -6.72%.

`Cc1cc(CN(C)C(=O)NCc2cccc(N3CCCC3=O)c2)no1`: the cytotoxicity at 10 µM was -12.4%.

As to `Cn1ncc2c1CCCC2NCc1ccc(OCc2cccnc2)cc1` (stereo unspecified), the cytotoxicity at 10 µM is 4.13%.

In the case of `O=C(NC[C@H]1OC[C@@H](NC(=O)c2ccccc2)[C@@H]1O)c1ccncc1`, the cytotoxicity at 10 µM is 2.55%.

As to `Cc1nc(NC(=O)C2CCCN(C(=O)C3CC3)C2)sc1C` (stereo unspecified), the cytotoxicity at 10 µM amounted to 3.71%.

As for `OCCO[C@H]1C[C@@H](O)C12CCN(Cc1nc(C(F)(F)F)no1)CC2`, the cytotoxicity at 10 µM turned out to be 0.145%.

As for `CNC(=O)CCNC(=O)c1cc(Br)c2c(c1)OCCO2`, the cytotoxicity at 10 µM was 3.82%.

With `CCCNC(=O)CCNc1cncc(-n2nc(C)cc2C)n1`, the cytotoxicity at 10 µM was determined as 5.3%.

Take `OC1CCN(C2CCN(Cc3cnc(-c4cccs4)nc3)CC2)CC1`: the cytotoxicity at 10 µM was -9.77%.

`CN1CCO[C@@H]2CN(S(=O)(=O)c3ccc(F)cc3)CC[C@@H]2C1`: the cytotoxicity at 10 µM came to 2.56%.

As to `c1ccc2nc(N3CCOC(Cn4cncn4)C3)cnc2c1` (stereo unspecified), the cytotoxicity at 10 µM was -11.5%.

As to `Cc1nn(C)c(Cl)c1C1CCCN1C(=O)c1cc(Cl)c[nH]1` (stereo unspecified), the cytotoxicity at 10 µM is -6.83%.

Turning to `CC(C)NC(=O)N1CCC2(CC1)NC(=O)CC2c1ccncc1` (stereo unspecified), the cytotoxicity at 10 µM was -2.94%.

On to `CC(c1nnc(-c2cccs2)o1)N1CCc2cncnc2C1` (stereo unspecified), for which the cytotoxicity at 10 µM was determined as 6.37%.

As to `Cc1cnn(CCC(=O)Nc2ccc(F)cc2OCC2CC2)c1`, the cytotoxicity at 10 µM is -4.11%.

Regarding `CCOc1ccccc1CN(C)C(C)c1nc(-c2cccnc2)no1` (stereo unspecified), the cytotoxicity at 10 µM was 7.84%.

With `c1cnc(N2CCOC3(CCCN(c4cnccn4)C3)C2)nc1` (stereo unspecified), the cytotoxicity at 10 µM was found to be 10.1%.

For the molecule `Cc1cc(Cl)ccc1C(=O)C1CCCN(Cc2cnc(N(C)C)s2)C1` (stereo unspecified), the cytotoxicity at 10 µM is -13.1%.

Turning to `CNC(=O)[C@@H]1CN(C(=O)CCOC)C[C@H]1c1ccnc(N2CCCC2)n1`, the cytotoxicity at 10 µM is -3.43%.

As for `Cc1noc([C@@H]2CCO[C@@H]3CCN(C(=O)Cc4ccsc4)C[C@@H]32)n1`, the cytotoxicity at 10 µM was determined as 10.4%.

As for `COCCNC(=O)c1cc(-c2ccc3c(c2)CCO3)n[nH]1`, the cytotoxicity at 10 µM was found to be 0.843%.

Take `Cc1ccoc1C(=O)NC1CCN(Cc2cccc3ccccc23)CC1`: the cytotoxicity at 10 µM is 0.561%.

For the molecule `COc1ccc(F)cc1C(=O)N1CCCC(n2nc(C)nc2C)C1` (stereo unspecified), the cytotoxicity at 10 µM amounted to 3.05%.

Take `O=S(=O)(CCCN1CCCC(Cn2cncn2)C1)c1ccccc1` (stereo unspecified): the cytotoxicity at 10 µM was -11.7%.

`Cc1ccsc1CNCc1c(C(C)C)nn(C)c1N1CCOCC1`: the cytotoxicity at 10 µM was 8.42%.

Regarding `COc1cccc(C=CCCN2CCN(S(C)(=O)=O)CC2)c1`, the cytotoxicity at 10 µM is -1.62%.

As to `COc1ccc2[nH]c(C(=O)NCC3(N)CCCC3)cc2c1`, the cytotoxicity at 10 µM was 4.3%.

In the case of `Cc1nccn1C1CCCN(C(=O)c2cccc(OCC(N)=O)c2)C1` (stereo unspecified), the cytotoxicity at 10 µM is -13%.

For `CCN(CC)c1ccc(C2c3c(n[nH]c3C)N=C3COC(=O)C32)cc1` (stereo unspecified), the cytotoxicity at 10 µM was determined as 4.33%.

Consider `COc1ccc2c(c1)CN(CC1CC1)C(=O)CCN2CC(C)(C)O`, for which the cytotoxicity at 10 µM was -13.9%.

Regarding `COCCCn1ccnc1-c1cnc(OC)nc1`, the cytotoxicity at 10 µM was -13.6%.

`CC(C)Cn1cnc(S(=O)(=O)Nc2cccnc2-n2cccn2)c1`: the cytotoxicity at 10 µM was -1.75%.

For the molecule `O=C(Cn1cccn1)NCC1(c2ccccc2)CC1`, the cytotoxicity at 10 µM is 3.13%.

For the molecule `O=C(c1nc2c(s1)CCCN2C(=O)C1CC1)N1CCCC1`, the cytotoxicity at 10 µM was 7.02%.

As for `Cc1cc(C2CCCN(Cc3nc(Cc4ccccc4)no3)C2)n[nH]1` (stereo unspecified), the cytotoxicity at 10 µM amounted to 3.82%.

Take `CCn1cc(CN2CCCN(C(=O)Cc3ccc(C)nc3)CC2)cn1`: the cytotoxicity at 10 µM was -3.87%.

Consider `Cc1cc(C)nc(CNC(=O)C(c2cccnc2)N2CCOCC2)n1` (stereo unspecified), for which the cytotoxicity at 10 µM is -1.43%.

Values taken from ChEMBL document CHEMBL4513216, “Probing the Open Global Health Chemical Diversity Library for Multistage-Active Starting Points for Next-Generation Antimalarials” (ACS Infect Dis, 2020).
